Experimental data published in article PMC3954597 (Biochemistry, 2014).

Tests used:
SHP-2 = target: T1, SHP-2 (Homo sapiens, UniProt Q06124); settings: catalytic domain; cited from earlier work
T1 sequence (Q06124 199-593): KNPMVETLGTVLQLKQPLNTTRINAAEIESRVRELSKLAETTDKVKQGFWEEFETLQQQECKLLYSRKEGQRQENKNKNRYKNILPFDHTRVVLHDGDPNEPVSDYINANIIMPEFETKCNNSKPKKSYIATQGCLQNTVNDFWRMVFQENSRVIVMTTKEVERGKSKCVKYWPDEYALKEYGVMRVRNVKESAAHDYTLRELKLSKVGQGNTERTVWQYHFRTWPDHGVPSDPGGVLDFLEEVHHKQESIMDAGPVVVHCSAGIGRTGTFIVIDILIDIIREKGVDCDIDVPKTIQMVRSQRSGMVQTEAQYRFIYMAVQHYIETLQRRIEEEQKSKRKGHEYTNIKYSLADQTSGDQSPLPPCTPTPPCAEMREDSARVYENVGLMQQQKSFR

SHP-1 = SHP-1 (Homo sapiens, UniProt P29350); settings: catalytic domain; cited from earlier work
R47E PTP1B = target: T2, R47E PTP1B (Homo sapiens, UniProt P18031, R47E); test: PTP assay, R47E PTP1B; type: biochemical; settings: for Km / kcat / kcat/KM x 10^7: R47E PTP1B aa 1–321, pH 7.4; for WT/R47E: ratio of kcat/KM, WT over R47E PTP1B (fold decrease by the mutation)
T2 sequence (P18031 1-321 R47E): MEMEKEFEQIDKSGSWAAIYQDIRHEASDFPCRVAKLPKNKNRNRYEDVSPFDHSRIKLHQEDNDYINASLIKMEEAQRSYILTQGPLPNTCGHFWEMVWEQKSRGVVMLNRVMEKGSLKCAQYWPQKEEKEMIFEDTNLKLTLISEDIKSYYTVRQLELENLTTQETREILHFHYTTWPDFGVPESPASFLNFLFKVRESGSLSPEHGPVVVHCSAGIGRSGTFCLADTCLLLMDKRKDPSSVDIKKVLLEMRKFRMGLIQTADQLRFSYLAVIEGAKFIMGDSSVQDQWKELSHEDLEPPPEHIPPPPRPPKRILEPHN
In short: (§1)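 E. coli-expressed catalytic domains were used: wild-type, R24M or R47E PTP1B (aa 1–321), and SHP-1 (aa 205–595). Reactions started with PTP (0.5–20000 nM final) and dephosphorylation was monitored continuously at 282 nm. kcat, KM and kcat/KM came from initial-rate fits (Michaelis–Menten, or V = kcat[E][S]/KM when KM >> [S]) or from fits of progress curves.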

PTP1B = target: T3, PTP1B (Homo sapiens, UniProt P18031); test: PTP assay, wild-type PTP1B; type: biochemical; settings: for kcat/KM x 10^7: WT PTP1B aa 1–321, pH 7.4; for kcat/KM x10^6: WT catalytic domain aa 1–321, 100 mM HEPES pH 7.4, monitored at 282 nm
T3 sequence (P18031 1-321): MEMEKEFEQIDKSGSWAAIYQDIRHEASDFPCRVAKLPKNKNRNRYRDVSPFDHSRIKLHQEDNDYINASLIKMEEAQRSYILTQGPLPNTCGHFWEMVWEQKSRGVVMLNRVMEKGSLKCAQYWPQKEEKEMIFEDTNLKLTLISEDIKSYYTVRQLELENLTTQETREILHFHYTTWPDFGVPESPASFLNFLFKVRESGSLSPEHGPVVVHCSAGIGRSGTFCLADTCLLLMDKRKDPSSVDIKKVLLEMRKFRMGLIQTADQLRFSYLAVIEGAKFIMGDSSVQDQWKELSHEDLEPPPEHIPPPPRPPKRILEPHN
In short: as §1

R24M PTP1B = target: T4, R24M PTP1B (Homo sapiens, UniProt P18031, R24M); test: PTP assay, R24M PTP1B; type: biochemical; settings: for Km / kcat / kcat/KM x 10^7: R24M PTP1B aa 1–321, pH 7.4; for WT/R24M: ratio of kcat/KM, WT over R24M PTP1B (fold reduction by the mutation)
T4 sequence (P18031 1-321 R24M): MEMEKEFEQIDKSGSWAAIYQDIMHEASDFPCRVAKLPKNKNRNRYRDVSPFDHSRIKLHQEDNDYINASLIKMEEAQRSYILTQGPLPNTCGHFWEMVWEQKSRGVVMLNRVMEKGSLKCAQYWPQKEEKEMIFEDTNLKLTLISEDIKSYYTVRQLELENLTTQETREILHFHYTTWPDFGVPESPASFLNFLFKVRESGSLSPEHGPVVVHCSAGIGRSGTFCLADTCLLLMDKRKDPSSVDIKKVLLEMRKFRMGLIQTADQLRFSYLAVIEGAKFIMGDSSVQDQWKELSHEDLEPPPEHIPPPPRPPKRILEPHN
In short: as §1

PTP-PEST = target: T5, PTP-PEST (Homo sapiens, UniProt Q05209); test: PTP assay with pY peptide substrates, PTP-PEST; type: biochemical; settings: catalytic domain; pH 7.4
T5 sequence (Q05209 5-300): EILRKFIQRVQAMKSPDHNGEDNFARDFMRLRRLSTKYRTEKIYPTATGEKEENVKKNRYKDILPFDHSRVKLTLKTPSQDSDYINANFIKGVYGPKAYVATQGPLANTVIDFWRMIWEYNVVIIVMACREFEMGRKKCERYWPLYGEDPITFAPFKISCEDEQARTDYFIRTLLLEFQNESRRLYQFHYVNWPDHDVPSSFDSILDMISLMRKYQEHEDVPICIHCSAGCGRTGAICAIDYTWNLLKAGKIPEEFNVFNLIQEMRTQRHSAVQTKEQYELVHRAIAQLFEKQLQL

Chain of SHP-1 (P29350 205-595): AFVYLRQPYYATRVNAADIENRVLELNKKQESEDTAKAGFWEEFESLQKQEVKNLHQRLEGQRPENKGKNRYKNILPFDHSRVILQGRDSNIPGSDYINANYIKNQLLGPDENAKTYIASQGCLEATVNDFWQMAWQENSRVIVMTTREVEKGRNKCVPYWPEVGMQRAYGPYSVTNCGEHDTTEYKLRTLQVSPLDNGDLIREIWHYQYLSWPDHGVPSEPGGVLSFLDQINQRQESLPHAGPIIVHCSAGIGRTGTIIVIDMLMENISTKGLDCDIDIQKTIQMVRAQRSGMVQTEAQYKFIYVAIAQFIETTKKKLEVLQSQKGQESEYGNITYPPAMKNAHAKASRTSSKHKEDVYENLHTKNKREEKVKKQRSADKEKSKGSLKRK

Question: What does the source list for EIFDFpYAA?
Answer: Km (SHP-2): 54 ± 6 µM; kcat (SHP-2): 26 ± 1 s⁻¹; kcat/KM x10^6 (SHP-2): 0.48 x10^6 M^−1 s^−1; Km (SHP-1): 27 ± 4 µM; kcat (SHP-1): 32 ± 2 s⁻¹; kcat/KM x10^6 (SHP-1): 1.2 x10^6 M^−1 s^−1

Question: With AApYDDIDE as the substance, how does the Km (R47E PTP1B) read?
Answer: 56 ± 2 µM

Question: And the kcat (R47E PTP1B)?
Answer: 43 ± 1 s⁻¹

Question: And the “kcat/KM x 10^7” value (R47E PTP1B)?
Answer: 0.076 x 10^7 M^−1 s^−1

Question: What about the WT/R47E (R47E PTP1B) of the same substance?
Answer: 14

Question: What about the “kcat/KM x 10^7” value (PTP1B) of the same substance?
Answer: 1.1 x 10^7 M^−1 s^−1

Question: And the “kcat/KM x10^6” value (PTP1B)?
Answer: 11 x10^6 M^−1 s^−1

Question: What about the Km (R24M PTP1B) of the same substance?
Answer: 37 ± 1 µM

Question: And the kcat (R24M PTP1B)?
Answer: 42 ± 1 s⁻¹

Question: And the “kcat/KM x 10^7” value (R24M PTP1B)?
Answer: 0.11 x 10^7 M^−1 s^−1

Question: What about the WT/R24M (R24M PTP1B) of the same substance?
Answer: 10

Question: For DPRGIpYDQVAG, which Km (R47E PTP1B) is on record?
Answer: 23 ± 1 µM

Question: And the kcat (R47E PTP1B)?
Answer: 35 ± 1 s⁻¹

Question: What about the “kcat/KM x 10^7” value (R47E PTP1B) of the same substance?
Answer: 0.15 x 10^7 M^−1 s^−1

Question: What about the WT/R47E (R47E PTP1B) of the same substance?
Answer: 2.5

Question: And the “kcat/KM x 10^7” value (PTP1B)?
Answer: 0.38 x 10^7 M^−1 s^−1

Question: What about the Km (R24M PTP1B) of the same substance?
Answer: 71 ± 1 µM

Question: What about the kcat (R24M PTP1B) of the same substance?
Answer: 36 ± 1 s⁻¹

Question: What about the “kcat/KM x 10^7” value (R24M PTP1B) of the same substance?
Answer: 0.051 x 10^7 M^−1 s^−1

Question: And the WT/R24M (R24M PTP1B)?
Answer: 7.6

Question: What does the source list for ARKRIpYAA?
Answer: Km (R47E PTP1B): 31 ± 4 µM; kcat (R47E PTP1B): 37 ± 2 s⁻¹; kcat/KM x 10^7 (R47E PTP1B): 0.12 x 10^7 M^−1 s^−1; increased PTP1B activity by R47E mutation (R47E PTP1B; R47E relative to WT): 5 fold; WT/R47E (R47E PTP1B): 0.21; kcat/KM x 10^7 (PTP1B): 0.025 x 10^7 M^−1 s^−1

Question: Which Km (R47E PTP1B) does the source give for AApYIRKRA here?
Answer: 89 ± 3 µM

Question: And the kcat (R47E PTP1B)?
Answer: 34 ± 2 s⁻¹

Question: What about the “kcat/KM x 10^7” value (R47E PTP1B) of the same substance?
Answer: 0.038 x 10^7 M^−1 s^−1

Question: What about the WT/R47E (R47E PTP1B) of the same substance?
Answer: 1.1

Question: What about the “kcat/KM x 10^7” value (PTP1B) of the same substance?
Answer: 0.042 x 10^7 M^−1 s^−1

Question: What about the Km (R24M PTP1B) of the same substance?
Answer: 52 ± 3 µM

Question: What about the kcat (R24M PTP1B) of the same substance?
Answer: 34 ± 1 s⁻¹

Question: What about the “kcat/KM x 10^7” value (R24M PTP1B) of the same substance?
Answer: 0.065 x 10^7 M^−1 s^−1

Question: And the “increased PTP1B activity by R24M mutation” value (R24M PTP1B; R24M relative to WT)?
Answer: 1.6 fold

Question: And the WT/R24M (R24M PTP1B)?
Answer: 0.62

Question: Which results are given for WAGDDpYAA?
Answer: Km (SHP-2): 68 ± 15 µM; kcat (SHP-2): 36 ± 3 s⁻¹; kcat/KM x10^6 (SHP-2): 0.53 x10^6 M^−1 s^−1; Km (SHP-1): 45 ± 5 µM; kcat (SHP-1): 57 ± 2 s⁻¹; kcat/KM x10^6 (SHP-1): 1.3 x10^6 M^−1 s^−1

Question: With Ac-ASSDEpYAA-NH2 as the substance, how does the kcat/KM (PTP-PEST) read?
Answer: 7.2e+06 M⁻¹ s⁻¹

Question: What about the Km (R47E PTP1B) of the same substance?
Answer: 32 ± 1 µM

Question: And the kcat (R47E PTP1B)?
Answer: 31 ± 1 s⁻¹

Question: And the “kcat/KM x 10^7” value (R47E PTP1B)?
Answer: 0.097 x 10^7 M^−1 s^−1

Question: What about the WT/R47E (R47E PTP1B) of the same substance?
Answer: 18

Question: And the “kcat/KM x 10^7” value (PTP1B)?
Answer: 1.7 x 10^7 M^−1 s^−1

Question: And the “kcat/KM x10^6” value (PTP1B)?
Answer: 17 x10^6 M^−1 s^−1

Question: What about the Km (R24M PTP1B) of the same substance?
Answer: 3.8 ± 0.2 µM

Question: What about the kcat (R24M PTP1B) of the same substance?
Answer: 32 ± 1 s⁻¹

Question: What about the “kcat/KM x 10^7” value (R24M PTP1B) of the same substance?
Answer: 0.84 x 10^7 M^−1 s^−1

Question: And the WT/R24M (R24M PTP1B)?
Answer: 2.0

Question: With FYDIDpYAA as the substance, how does the Km (SHP-2) read?
Answer: 66 ± 13 µM

Question: What about the kcat (SHP-2) of the same substance?
Answer: 50 ± 4 s⁻¹

Question: And the “kcat/KM x10^6” value (SHP-2)?
Answer: 0.75 x10^6 M^−1 s^−1

Question: And the Km (SHP-1)?
Answer: 28 ± 2 µM

Question: And the kcat (SHP-1)?
Answer: 66 ± 2 s⁻¹

Question: What about the “kcat/KM x10^6” value (SHP-1) of the same substance?
Answer: 2.4 x10^6 M^−1 s^−1

Question: Which Km (R47E PTP1B) does the source give for AApYDDAAA here?
Answer: 34 ± 2 µM

Question: And the kcat (R47E PTP1B)?
Answer: 33 ± 2 s⁻¹

Question: What about the “kcat/KM x 10^7” value (R47E PTP1B) of the same substance?
Answer: 0.097 x 10^7 M^−1 s^−1

Question: And the WT/R47E (R47E PTP1B)?
Answer: 4.4

Question: And the “kcat/KM x 10^7” value (PTP1B)?
Answer: 0.43 x 10^7 M^−1 s^−1

Question: And the “kcat/KM x 10^7” value (R24M PTP1B)?
Answer: 0.027 x 10^7 M^−1 s^−1

Question: And the WT/R24M (R24M PTP1B)?
Answer: 16

Question: With FDIDIpYAA as the substance, how does the Km (SHP-2) read?
Answer: 39 ± 5 µM

Question: And the kcat (SHP-2)?
Answer: 30 ± 2 s⁻¹

Question: What about the “kcat/KM x10^6” value (SHP-2) of the same substance?
Answer: 0.77 x10^6 M^−1 s^−1

Question: What about the Km (SHP-1) of the same substance?
Answer: 13 ± 1 µM

Question: What about the kcat (SHP-1) of the same substance?
Answer: 33 ± 1 s⁻¹

Question: What about the “kcat/KM x10^6” value (SHP-1) of the same substance?
Answer: 2.5 x10^6 M^−1 s^−1
